Laboratory results as given in ChEMBL document CHEMBL1148313, “A new class of nonpeptide bradykinin B(2) receptor ligand, incorporating a 4-aminoquinoline framework. Identification of a key pharmacophore to determine species difference and agonist/antagonist profile” (J Med Chem, 2004).

Assays:
[1] = molecular target: T1, B2 bradykinin receptor (Cavia porcellus, UniProt O70526); test: Inhibition of specific binding of [3H]BK at 0.06 nM to bradykinin receptor B2 in guinea pig ileum membrane preparations by 50%.; format: cell membranes
T1 sequence (O70526 whole entry): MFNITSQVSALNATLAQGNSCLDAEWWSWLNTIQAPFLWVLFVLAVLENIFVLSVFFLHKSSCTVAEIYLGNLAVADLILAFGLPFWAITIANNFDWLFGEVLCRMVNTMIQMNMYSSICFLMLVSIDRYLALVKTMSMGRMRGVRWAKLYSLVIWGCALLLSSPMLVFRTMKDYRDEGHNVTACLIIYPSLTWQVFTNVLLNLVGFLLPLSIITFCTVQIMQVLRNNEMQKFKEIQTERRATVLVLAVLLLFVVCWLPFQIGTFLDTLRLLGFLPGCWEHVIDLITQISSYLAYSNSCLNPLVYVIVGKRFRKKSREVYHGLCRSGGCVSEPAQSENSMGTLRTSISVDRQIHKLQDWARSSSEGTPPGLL
Method in brief: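 Ileum membranes from male Hartley guinea pigs, 0.2 mg protein/mL, in TES pH 6.8 containing phenanthroline, bacitracin, DTT, captopril and 0.1% BSA. Incubated with [3H]BK and compound at room temperature for 60 min. GF/B filtration, scintillation counting; nonspecific binding with 1 μM BK. Three experiments.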

[2] = test system: Cavia porcellus; test: In vivo functional antagonistic activity in inhibiting BK (5 ug/kg, i.v.) induced bronchoconstriction in guinea pigs by 100 ug/kg iv administration
Method in brief: (§1)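 Male Hartley guinea pigs (470–750 g), fasted overnight, pentobarbital 30 mg/kg i.p., ventilated 10 mL/kg at 60 breaths/min, alcuronium 0.5 mg/kg i.v., propranolol 10 mg/kg s.c. BK in saline/0.1% BSA i.v.; compound in 5% citric acid i.v. 25 min after first BK, BK repeated 5 min later. Peak insufflation pressure rise (Konzett–Rössler); % inhibition versus vehicle, n = 3–4.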

[3] = molecular target: T2, B2 bradykinin receptor (Homo sapiens, UniProt P30411); test: Inhibition of specific binding of [3H]BK at 1 nM to human bradykinin receptor B2 expressed in CHO cells by 50%.; format: cell-based
T2 sequence (P30411 whole entry): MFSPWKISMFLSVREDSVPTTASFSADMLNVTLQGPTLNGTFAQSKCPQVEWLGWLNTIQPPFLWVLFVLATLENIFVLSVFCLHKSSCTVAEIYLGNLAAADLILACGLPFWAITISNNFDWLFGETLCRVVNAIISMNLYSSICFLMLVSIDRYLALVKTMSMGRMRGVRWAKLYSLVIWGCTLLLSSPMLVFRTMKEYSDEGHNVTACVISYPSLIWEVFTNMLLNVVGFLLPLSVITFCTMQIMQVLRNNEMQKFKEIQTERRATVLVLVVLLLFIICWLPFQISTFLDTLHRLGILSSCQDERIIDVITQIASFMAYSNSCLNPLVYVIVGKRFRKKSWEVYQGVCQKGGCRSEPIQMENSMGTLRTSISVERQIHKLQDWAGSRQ
Method in brief: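 Intact CHO (dhfr−) cells stably expressing human B2, seeded 3.0 × 10⁴/well for 1 day. Incubated with [3H]BK and compound 2 h at 4 °C in HEPES/N-methyl-D-glucamine buffer pH 7.2 with enalaprilat, bacitracin and 0.1% BSA. Cells lysed in SDS/NaOH and counted; nonspecific binding with 1 μM BK. Three experiments.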

[4] = test system: CHO; test: Relative agonistic activity in IP formation compared to BK (10 nM) IPs in CHO cells expressing the cloned human B2 receptor at 1 uM concentration; format: functional, Cricetulus griseus
Method in brief: (§2)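 Human B2-CHO cells labeled 24 h with [3H]inositol (1 μCi/mL). Preincubated in PBS/0.2% BSA with 10 mM LiCl for 30 min at 37 °C, then compound for 30 min at 37 °C. Stopped with 5% TCA. IP1–IP3 separated on AG 1-X8 and counted. Basal counts subtracted; response expressed relative to 10 nM BK.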

[5] = test system: CHO; test: Relative agonistic activity in IP formation compared to BK (10 nM) IPs in CHO cells expressing the cloned human B2 receptor at 10 uM concentration; format: functional, Cricetulus griseus; method in brief: as §2
[6] = test system: Cavia porcellus; test: In vivo functional antagonistic activity in inhibiting BK (5 ug/kg, i.v.) induced bronchoconstriction in guinea pigs by 10 ug/kg iv administration; method in brief: as §1

For `Cc1cc(N(C)C)c2cccc(OCc3c(Cl)ccc(N(C)C(=O)CNC(=O)/C=C/c4ccc(C(=O)NCc5ccccn5)cc4)c3Cl)c2n1.Cl`, the IC50 [1] was 28 nM, the Inhibition [2] was 97.3% and the IC50 [3] was 5.9 nM.
In the case of `Cc1cc(N2CCCCC2)c2cccc(OCc3c(Cl)ccc(N(C)C(=O)CNC(=O)/C=C/c4ccc(C(=O)NCc5ccccn5)cc4)c3Cl)c2n1.Cl`, the IC50 [1] is reported as 40 nM, the Inhibition [2] is reported as 72.6% and the IC50 [3] is reported as 2.5 nM.
For `Cc1cc(N2CCCCC2)c2cccc(OCc3c(Cl)ccc(N(C)C(=O)CNC(=O)/C=C/c4ccc(C(=O)Nc5ccncc5)cc4)c3Cl)c2n1.Cl`, the IC50 [1] was 240 nM, the Relative agonistic activity [4] was 5.7% and the IC50 [3] was 0.52 nM. The Relative agonistic activity [5] was 12.7%.
Work on `Cc1cc(N(C)C)c2cccc(OCc3c(Cl)ccc(N(C)C(=O)CNC(=O)/C=C/c4ccc(NC(=O)c5ccncc5)cc4)c3Cl)c2n1.Cl` yielded an IC50 [1] of 6.9 nM, an Inhibition [6] of 59% and an IC50 [3] of 0.47 nM.
`Cc1cc(N(C)C)c2cccc(OCc3c(Cl)ccc(N(C)C(=O)CNC(=O)Nc4cccc(C(=O)Nc5ccncc5)c4)c3Cl)c2n1.Cl` was tested, and the IC50 [1] was 12 nM, the Inhibition [2] was 97.7% and the IC50 [3] was 2.2 nM.
In the case of `CNC(=O)c1ccc(/C=C/C(=O)NCC(=O)N(C)c2ccc(Cl)c(COc3cccc4c(N5CCOCC5)cc(C)nc34)c2Cl)cn1.Cl`, the IC50 [1] is reported as 85 nM, the Inhibition [2] is reported as 72.3% and the IC50 [3] is reported as 1.1 nM.
With `CNC(=O)c1ccc(/C=C/C(=O)NCC(=O)N(C)c2ccc(Cl)c(COc3cccc4c(N5CCCCC5)cc(C)nc34)c2Cl)cc1.Cl.Cl.Cl.Cl` the IC50 [1] was 68 nM, the Relative agonistic activity [4] was 4.4% and the IC50 [3] was 1.1 nM. For the same compound, the Relative agonistic activity [5] was 4.2%.
In the case of `CNC(=O)c1ccc(/C=C/C(=O)NCC(=O)N(C)c2ccc(Cl)c(COc3cccc4c(N5CCOCC5)cc(C)nc34)c2Cl)cc1.Cl.Cl.Cl.Cl`, the IC50 [1] is reported as 12 nM, the Relative agonistic activity [4] is reported as 0.9% and the IC50 [3] is reported as 2.7 nM. The Relative agonistic activity [5] was -1.9%.
Work on `Cc1cc(N2CCOCC2)c2cccc(OCc3c(Cl)ccc(N(C)C(=O)CNC(=O)/C=C/c4ccc(NC(=O)c5ccncc5)cc4)c3Cl)c2n1.Cl` yielded an IC50 [1] of 29 nM, a Relative agonistic activity [4] of -0.1% and an IC50 [3] of 1 nM. It also gave a Relative agonistic activity [5] of 0.9%.
In the case of `Cc1cc(N(C)C)c2cccc(OCc3c(Cl)ccc(N(C)C(=O)CNC(=O)/C=C/c4ccc(C(=O)Nc5ccncc5)cc4)c3Cl)c2n1.Cl`, the IC50 [1] is reported as 5.1 nM, the Inhibition [6] is reported as 86.3% and the IC50 [3] is reported as 0.7 nM.
`CNC(=O)c1ccc(/C=C/C(=O)NCC(=O)N(C)c2ccc(Cl)c(COc3cccc4c(NCCOC)cc(C)nc34)c2Cl)cc1` was tested, and the IC50 [1] was 49 nM and the IC50 [3] was 41 nM.
`CNC(=O)c1ccc(/C=C/C(=O)NCC(=O)N(C)c2ccc(Cl)c(COc3cccc4c(N(C)C)cc(C)nc34)c2Cl)cn1.Cl` showed an IC50 [1] of 1.2 nM, an Inhibition [6] of 85.5% and an IC50 [3] of 1.6 nM.
Compound `CNC(=O)c1ccc(/C=C/C(=O)NCC(=O)N(C)c2ccc(Cl)c(COc3cccc4c(N(CCOC)CCOC)cc(C)nc34)c2Cl)cc1` has an IC50 [1] of 560 nM and an IC50 [3] of 19 nM.
In the case of `CC(=O)Nc1ccc(/C=C/C(=O)NCC(=O)N(C)c2ccc(Cl)c(COc3cccc4c(N(C)C)cc(C)nc34)c2Cl)cc1C.Cl.Cl.Cl.Cl`, the IC50 [1] is reported as 21 nM, the Inhibition [2] is reported as 94.7% and the IC50 [3] is reported as 4.8 nM.
With `Cc1cc(N(C)C)c2cccc(OCc3c(Cl)ccc(N(C)C(=O)CNC(=O)/C=C/c4ccc(C(=O)N(C)C)nc4)c3Cl)c2n1.Cl.Cl.Cl.Cl` the IC50 [1] was 8.1 nM, the Inhibition [6] was 89.7% and the IC50 [3] was 4 nM.
`CNC(=O)c1ccc(/C=C/C(=O)NCC(=O)N(C)c2ccc(Cl)c(COc3cccc4c(NCCN(C)C)cc(C)nc34)c2Cl)cc1` gave an IC50 [1] of 2300 nM and an IC50 [3] of 2500 nM.
`CNC(=O)c1ccc(/C=C/C(=O)NCC(=O)N(C)c2ccc(Cl)c(COc3cccc4c(N5CCN(C)CC5)cc(C)nc34)c2Cl)cc1` gave an IC50 [1] of 1500 nM and an IC50 [3] of 98 nM.
With `Cc1cc(N2CCOCC2)c2cccc(OCc3c(Cl)ccc(N(C)C(=O)CNC(=O)/C=C/c4ccc(C(=O)Nc5ccncc5)cc4)c3Cl)c2n1.Cl` the IC50 [1] was 37 nM, the Inhibition [2] was 91.8% and the Inhibition [6] was 46.2%. It also gave an IC50 [3] of 0.64 nM.
Work on `Cc1cc(N2CCCCC2)c2cccc(OCc3c(Cl)ccc(N(C)C(=O)CNC(=O)/C=C/c4ccc(N5CCCC5=O)cc4)c3Cl)c2n1.Cl.Cl.Cl.Cl` yielded an IC50 [1] of 28 nM, a Relative agonistic activity [4] of 14.8% and an IC50 [3] of 1.2 nM. It also gave a Relative agonistic activity [5] of 18.7%.
Work on `Cc1cc(N2CCCCC2)c2cccc(OCc3c(Cl)ccc(N(C)C(=O)CNC(=O)/C=C/c4ccc(NC(=O)c5ccncc5)cc4)c3Cl)c2n1.Cl` yielded an IC50 [1] of 75 nM, a Relative agonistic activity [4] of 5.6% and an IC50 [3] of 1.6 nM. It also gave a Relative agonistic activity [5] of 5.3%.
`CC(=O)Nc1ccc(/C=C/C(=O)NCC(=O)N(C)c2ccc(Cl)c(COc3cccc4c(N(C)C)cc(C)nc34)c2Cl)cn1.Cl` showed an IC50 [1] of 6.3 nM, an Inhibition [6] of 89.4% and an IC50 [3] of 4.2 nM.
For `CNC(=O)c1ccc(/C=C/C(=O)NCC(=O)N(C)c2ccc(Cl)c(COc3cccc4c(N5CCCC5)cc(C)nc34)c2Cl)cc1`, the IC50 [1] was 2300 nM and the IC50 [3] was 87 nM.
`Cc1cc(N2CCCCC2)c2cccc(OCc3c(Cl)ccc(N(C)C(=O)CNC(=O)/C=C/c4ccc(C(=O)N(C)C)cc4)c3Cl)c2n1.Cl.Cl.Cl.Cl` was tested, and the IC50 [1] was 30 nM, the Relative agonistic activity [4] was 17.2% and the IC50 [3] was 0.76 nM. For the same compound, the Relative agonistic activity [5] was 21.8%.
In the case of `Cc1cc(N2CCOCC2)c2cccc(OCc3c(Cl)ccc(N(C)C(=O)CNC(=O)/C=C/c4ccc(N5CCCC5=O)cc4)c3Cl)c2n1.Cl.Cl.Cl.Cl`, the IC50 [1] is reported as 13 nM, the Relative agonistic activity [4] is reported as 6% and the IC50 [3] is reported as 1.8 nM. For the same compound, the Relative agonistic activity [5] was 9.2%.
With `Cc1cc(N2CCOCC2)c2cccc(OCc3c(Cl)ccc(N(C)C(=O)CNC(=O)/C=C/c4ccc(C(=O)N(C)C)cc4)c3Cl)c2n1` the IC50 [1] was 43 nM and the IC50 [3] was 0.88 nM.
For `CNC(=O)c1ccc(/C=C/C(=O)NCC(=O)N(C)c2ccc(Cl)c(COc3cccc4c(N(C)C)cc(C)nc34)c2Cl)cc1OC.Cl.Cl.Cl.Cl`, the IC50 [1] was 5.6 nM, the Inhibition [6] was 88.7% and the IC50 [3] was 2 nM.
For `CNC(=O)c1ccc(/C=C/C(=O)NCC(=O)N(C)c2ccc(Cl)c(COc3cccc4c(N5CCCCCC5)cc(C)nc34)c2Cl)cc1`, the IC50 [1] was 840 nM and the IC50 [3] was 37 nM.
For `CC(=O)Nc1ccc(/C=C/C(=O)NCC(=O)N(C)c2ccc(Cl)c(COc3cccc4c(N5CCOCC5)cc(C)nc34)c2Cl)cn1`, the IC50 [1] was 65 nM, the Inhibition [2] was 47.8% and the IC50 [3] was 1.8 nM.
Compound `Cc1cc(N(C)C)c2cccc(OCc3c(Cl)ccc(N(C)C(=O)CNC(=O)/C=C/c4ccc(C(=O)N(C)C)cc4)c3Cl)c2n1.Cl.Cl` has an Inhibition [6] of 73.4%.
